Calls of active or inactive are those of the source. No cut-off for these calls is given here.
Columns and labels:
[1] = target: T1, G-protein coupled receptor 35 (Homo sapiens, UniProt Q9HC97); experiment: Agonist activity at GPR35 in human HT-29 cells by DMR assay; format: cell-based
In short: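 HT-29 cells with endogenous GPR35, grown in McCoy's 5A with 10% FBS at 37 °C/5% CO2, seeded overnight to a confluent monolayer on resonant waveguide grating biosensor plates. Cells were washed, kept in HBSS for 1 h in the reader, and given a 2 min baseline before compound addition. Mean ± sd, two independent runs × four replicates (n=8).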

[2] = target: T1, G-protein coupled receptor 35; experiment: Agonist activity at GPR35 in human HT-29 cells assessed as induction of cell desensitization to 1 uM zaprinast preincubated for 1 hr followed by zaprinast stimulation measured after 8 minutes by DMR assay; format: cell-based
In short: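 Desensitization format in HT-29 cells on resonant waveguide grating biosensor plates, held in HBSS. […] Mean ± sd, two independent measurements, each with four replicates (n=8).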

[3] = target: T1, G-protein coupled receptor 35; experiment: Agonist activity at GPR35 in human HT-29 cells in presence of antagonist ML-145 by DMR assay; format: cell-based
In short: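 HT-29 DMR antagonist format: ML-145 was titrated against the coumarin agonist, each agonist given at its EC80–EC100 dose. Cells were kept in HBSS and equilibrated 1 h in the reader. IC50 was calculated from the DMR amplitude at 8 min post-stimulation. Mean ± sd, two independent measurements × four replicates (n=8).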

[4] = target: Hydroxycarboxylic acid receptor 2 (Homo sapiens) (UniProt Q8TDS4); experiment: Agonist activity at GPR109a receptor in human A431 cells at 1 uM preincubated for 1 hr followed by niacin addition by DMR assay; format: cell-based
Sequence of Hydroxycarboxylic acid receptor 2 (Homo sapiens) (Q8TDS4 whole entry): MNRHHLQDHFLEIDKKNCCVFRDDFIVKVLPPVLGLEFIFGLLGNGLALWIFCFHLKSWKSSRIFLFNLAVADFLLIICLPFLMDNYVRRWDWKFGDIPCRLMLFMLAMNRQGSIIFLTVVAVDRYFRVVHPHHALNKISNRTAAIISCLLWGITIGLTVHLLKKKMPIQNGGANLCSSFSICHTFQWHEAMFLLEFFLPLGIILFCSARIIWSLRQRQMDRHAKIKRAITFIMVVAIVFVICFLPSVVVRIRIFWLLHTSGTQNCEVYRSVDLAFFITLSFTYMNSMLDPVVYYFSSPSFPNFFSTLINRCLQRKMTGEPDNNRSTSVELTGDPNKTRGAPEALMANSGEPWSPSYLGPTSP

[5] = target: T2, Type-1 angiotensin II receptor (Homo sapiens) (UniProt P30556); experiment: Agonist activity at angiotensin AT1 receptor in human A549 cells at 1 uM preincubated for 1 hr followed by angiotensin 2 addition by DMR assay; format: cell-based
T2 sequence (whole entry): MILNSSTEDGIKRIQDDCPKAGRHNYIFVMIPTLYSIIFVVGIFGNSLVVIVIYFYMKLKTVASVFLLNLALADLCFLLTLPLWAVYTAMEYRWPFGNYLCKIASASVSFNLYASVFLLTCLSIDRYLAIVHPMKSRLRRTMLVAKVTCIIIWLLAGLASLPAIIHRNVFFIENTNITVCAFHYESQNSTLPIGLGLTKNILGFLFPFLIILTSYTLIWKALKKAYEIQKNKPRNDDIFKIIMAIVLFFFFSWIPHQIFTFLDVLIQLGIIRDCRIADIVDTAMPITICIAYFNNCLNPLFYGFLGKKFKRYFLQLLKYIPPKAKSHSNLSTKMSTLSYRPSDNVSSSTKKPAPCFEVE

[6] = target: Beta-2 adrenergic receptor (Homo sapiens) (UniProt P07550); experiment: Agonist activity at beta2 adrenergic receptor in human A431 cells at 1 uM preincubated for 1 hr followed by epinephrine addition by DMR assay; format: cell-based
Sequence of Beta-2 adrenergic receptor (Homo sapiens) (P07550 whole entry, looked up): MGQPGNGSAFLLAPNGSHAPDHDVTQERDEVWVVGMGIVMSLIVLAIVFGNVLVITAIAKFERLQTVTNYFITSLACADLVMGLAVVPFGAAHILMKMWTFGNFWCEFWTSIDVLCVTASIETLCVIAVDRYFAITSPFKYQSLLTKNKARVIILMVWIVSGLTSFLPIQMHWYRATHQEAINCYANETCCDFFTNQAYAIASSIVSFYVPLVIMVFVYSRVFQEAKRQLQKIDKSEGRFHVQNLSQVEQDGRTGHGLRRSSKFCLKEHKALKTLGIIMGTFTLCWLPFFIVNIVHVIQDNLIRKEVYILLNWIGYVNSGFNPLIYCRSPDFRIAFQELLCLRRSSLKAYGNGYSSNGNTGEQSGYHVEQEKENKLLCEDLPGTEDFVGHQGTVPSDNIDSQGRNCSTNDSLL

[7] = target: T3, B2 bradykinin receptor (Homo sapiens) (UniProt P30411); experiment: Agonist activity at bradykinin B2 receptor in human A549 cells at 1 uM preincubated for 1 hr followed by bradykinin addition by DMR assay; format: cell-based
T3 sequence (whole entry): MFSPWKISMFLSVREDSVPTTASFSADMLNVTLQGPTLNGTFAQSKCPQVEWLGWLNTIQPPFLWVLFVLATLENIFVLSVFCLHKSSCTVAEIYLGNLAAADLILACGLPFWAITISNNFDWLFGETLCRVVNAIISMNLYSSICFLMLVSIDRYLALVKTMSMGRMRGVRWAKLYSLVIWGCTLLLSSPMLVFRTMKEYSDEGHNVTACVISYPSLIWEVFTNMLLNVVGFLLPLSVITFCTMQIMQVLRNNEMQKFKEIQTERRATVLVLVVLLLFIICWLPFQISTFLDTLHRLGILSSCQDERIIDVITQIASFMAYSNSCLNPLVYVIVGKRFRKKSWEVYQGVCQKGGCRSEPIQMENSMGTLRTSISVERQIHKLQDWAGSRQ

[8] = target: T1, G-protein coupled receptor 35; experiment: Agonist activity at TEV protease cleavage site linked GAL4-VP16-fused GPR35 in human Tango GPR35-bla U2OS cells assessed as induction of TEV protease-tagged beta-arrestin recruitment incubated for 5 hrs by beta-lactamase reporter gene assay
[9] = target: T1, G-protein coupled receptor 35; experiment: Agonist activity at TEV protease cleavage site linked GAL4-VP16-fused GPR35 in human Tango GPR35-bla U2OS cells assessed as induction of TEV protease-tagged beta-arrestin recruitment incubated for 5 hrs by beta-lactamase reporter gene assay relative to zaprinast
[10] = target: Histamine H1 receptor (Homo sapiens) (UniProt P35367); experiment: Agonist activity at histamine H1 receptor in human A431 cells at 1 uM preincubated for 1 hr followed by histamine addition by DMR assay; format: cell-based
Sequence of Histamine H1 receptor (Homo sapiens) (P35367 whole entry): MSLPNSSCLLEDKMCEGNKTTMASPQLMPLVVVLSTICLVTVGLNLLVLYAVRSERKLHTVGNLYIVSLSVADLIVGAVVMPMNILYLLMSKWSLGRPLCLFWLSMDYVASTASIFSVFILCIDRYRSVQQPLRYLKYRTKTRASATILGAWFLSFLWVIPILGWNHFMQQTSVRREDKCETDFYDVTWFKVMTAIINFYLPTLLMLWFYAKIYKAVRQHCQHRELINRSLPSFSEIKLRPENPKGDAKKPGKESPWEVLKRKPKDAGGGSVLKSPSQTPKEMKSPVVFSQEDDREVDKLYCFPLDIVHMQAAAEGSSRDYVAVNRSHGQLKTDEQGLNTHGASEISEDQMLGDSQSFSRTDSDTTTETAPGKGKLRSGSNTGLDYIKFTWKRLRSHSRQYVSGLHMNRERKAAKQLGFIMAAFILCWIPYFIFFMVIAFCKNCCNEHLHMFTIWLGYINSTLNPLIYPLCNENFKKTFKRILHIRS

[11] = target: T1, G-protein coupled receptor 35; experiment: Agonist activity at human GPR35 expressed in CHO-K1 cells after 90 mins by beta-arrestin 2 recruitment assay; format: cell-based
[12] = target: T1, G-protein coupled receptor 35; experiment: Agonist activity at human GPR35 expressed in CHO-K1 cells by DMR assay; format: cell-based

T1 sequence (Q9HC97 whole entry): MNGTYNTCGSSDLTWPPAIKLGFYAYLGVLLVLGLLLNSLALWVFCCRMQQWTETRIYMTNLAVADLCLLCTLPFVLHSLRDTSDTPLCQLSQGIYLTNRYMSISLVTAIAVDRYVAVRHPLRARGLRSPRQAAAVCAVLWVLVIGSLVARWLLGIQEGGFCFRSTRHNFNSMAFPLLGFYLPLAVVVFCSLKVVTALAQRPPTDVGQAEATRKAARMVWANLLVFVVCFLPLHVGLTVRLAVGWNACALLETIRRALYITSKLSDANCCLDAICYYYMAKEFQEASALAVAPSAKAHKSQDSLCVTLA

Structure (SMILES)	EC50 ([1]; read-out: EC50) [nM]	IC50 [2] [nM]	Activity [3]	other results
COc1c(Br)cc2cc(-c3nnn[nH]3)c(=O)oc2c1[N+](=O)[O-]	2660	2820	inactive	–
N#Cc1cc2cc(Br)c(O)cc2oc1=O	9270	9330	inactive	–
O=C(O)c1cc2cc(Br)ccc2oc1=O	10800	11300	inactive	–
N#Cc1cc2cc(Br)c(O)c(Br)c2oc1=O	2330	2890	inactive	–
COc1cc2oc(=O)c(-c3nnn[nH]3)cc2cc1Br	14800	14100	inactive	–
O=c1oc2ccccc2cc1-c1nn[nH]n1	6760	5080	inactive	–
O=c1oc2c([N+](=O)[O-])c(O)c(Br)cc2cc1-c1nnn[nH]1	5.8	8.6	inactive	Activity [4]: inactive; Activity [2]: Dose-dependent effect; Activity [5]: inactive; Activity [6]: inactive; Activity [7]: inactive; EC50 [8]: 197 nM; Efficacy [9]: 104%; Activity [10]: inactive
CC(C)c1ccc2oc3nc(N)c(C(=O)O)cc3c(=O)c2c1 [AMLEXANOX]	–	–	–	EC50 [11]: 4000 nM
O=C(O)c1cc2cc(Br)c(O)c([N+](=O)[O-])c2oc1=O	51	31	inactive	EC50 [8]: 479 nM; Efficacy [9]: 111%
O=c1oc2c([N+](=O)[O-])cc(Br)cc2cc1-c1nnn[nH]1	330	330	inactive	–
COc1c(Br)cc2cc(-c3nnn[nH]3)c(=O)oc2c1Br	1410	460	inactive	EC50 [8]: 14100 nM; Efficacy [9]: 86.4%
O=C(O)c1cc2cc(Br)cc([N+](=O)[O-])c2oc1=O	4270	3750	inactive	–
O=C(O)c1cc(=O)c2c(OCC(O)COc3cccc4oc(C(=O)O)cc(=O)c34)cccc2o1 [CROMOLYN]	–	–	–	EC50 [11]: 7000 nM; EC50 [12]: 52 nM
O=c1oc2c(Br)cc(Br)cc2cc1-c1nnn[nH]1	930	380	inactive	EC50 [8]: 7050 nM; Efficacy [9]: 81.3%
COc1c(Br)cc2cc(C(=O)O)c(=O)oc2c1Br	890	750	inactive	–
COc1c(Br)cc2cc(C#N)c(=O)oc2c1Br	8220	590	inactive	–
N#Cc1cc(NC(=O)C(=O)O)c(Cl)c(NC(=O)C(=O)O)c1 [LODOXAMIDE]	–	–	–	EC50 [11]: 4000 nM

Structure (SMILES)	EC50 ([1]; read-out: EC50) [nM]	IC50 [2] [nM]	Activity [3]	other results
O=C(O)c1cc2cc(Br)c(O)cc2oc1=O	4340	3760	inactive	–
N#Cc1cc2ccccc2oc1=O	–	–	–	EC50 [1]: Not Active
N#Cc1cc2cc(Cl)cc(Cl)c2oc1=O	8610	8610	inactive	–
CCCOc1ccccc1-c1nc2[nH]nnc2c(=O)[nH]1	–	–	–	Efficacy [9]: 100%
N#Cc1cc2cc(Br)cc(Br)c2oc1=O	17700	14900	inactive	–
O=c1oc2cc(O)c(Br)cc2cc1-c1nnn[nH]1	710	483	inactive	–
O=C(O)c1cc2cc(Cl)cc(Cl)c2oc1=O	2020	2300	inactive	–
N#Cc1cc2cc(Br)cc([N+](=O)[O-])c2oc1=O	700	650	inactive	–
O=C(O)c1cc2cc(Br)cc(Br)c2oc1=O	1750	1080	inactive	–
N#Cc1cc2cc(Cl)ccc2oc1=O	21400	21400	inactive	–
COc1c(Br)cc2cc(C#N)c(=O)oc2c1[N+](=O)[O-]	2910	1690	inactive	–
O=C(O)c1cc2ccccc2oc1=O [COUMARIN-3-CARBOXYLIC ACID]	92300	100000	inactive	–
O=C(O)c1cc2cc(Br)c(O)c(Br)c2oc1=O	150	56	inactive	EC50 [8]: 3630 nM; Efficacy [9]: 168%
O=c1oc2c(Br)c(O)c(Br)cc2cc1-c1nnn[nH]1	68	23	inactive	EC50 ([1]; read-out: pEC50 (converted)): 66.7 nM; EC50 [8]: 1540 nM; Efficacy [9]: 126%
O=C(O)c1cc2cc(Cl)ccc2oc1=O	13500	13200	inactive	–
O=c1oc2c([N+](=O)[O-])c(O)c([N+](=O)[O-])cc2cc1-c1nnn[nH]1	14	13	inactive	EC50 [8]: 288 nM; Efficacy [9]: 107%
